Assay results: ChEMBL document CHEMBL3286182, “4-aminoquinolone piperidine amides: noncovalent inhibitors of DprE1 with long residence time and potent antimycobacterial activity” (J Med Chem, 2014)
Converted amounts (≈) assume the structure as drawn. The source made the active and inactive calls. The calls are words filed in the database; no cut-off is given here.

Experiments:
[1] = system: Mycobacterium tuberculosis; assay: Antimycobacterial activity against Mycobacterium tuberculosis over expressing TopA after 5 days by standard microdilution method; format: functional; settings: 120 h
[2] = system: Mycobacterium tuberculosis; assay: Antimycobacterial activity against Mycobacterium tuberculosis over expressing PimA after 5 days by standard microdilution method; format: functional; settings: 120 h
[3] = system: Mycobacterium tuberculosis; assay: Antimycobacterial activity against Mycobacterium tuberculosis H37Rv after 5 days by standard microdilution method; format: functional; settings: 120 h
[4] = system: Mycobacterium tuberculosis; assay: Antimycobacterial activity against Mycobacterium tuberculosis over expressing DprE1 after 5 days by standard microdilution method; format: functional; settings: 120 h
[5] = system: Mycobacterium tuberculosis; assay: Antimycobacterial activity against Mycobacterium tuberculosis over expressing InhA after 5 days by standard microdilution method; format: functional; settings: 120 h
Cytochrome P450 2D6 = Cytochrome P450 2D6 (Homo sapiens, UniProt P10635); assay: Inhibition of CYP2D6 (unknown origin); format: ADME
Method in brief: (§1)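 CYP inhibition IC50 measured on isoforms CYP3A4, CYP2D6, CYP2C9, CYP2C19 and CYP1A2.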

Cytochrome P450 2C9 = Cytochrome P450 2C9 (Homo sapiens, UniProt P11712); assay: Inhibition of CYP2C9 (unknown origin); format: ADME; method in brief: as §1
[6] = Inhibition of Mycobacterium smegmatis recombinant DprE1 using farnesylphosphoryl-beta-D-ribofuranose as substrate assessed as conversion of amplex red to resorufin after 30 mins; design: species or system Mycolicibacterium smegmatis
Method in brief: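 Msm DprE1 (thioredoxin-6His fusion of Msm Rv3790) at 75 nM, preincubated 30 min with 10 μM FAD. Buffer: 50 mM glycylglycine pH 8.5, 200 mM potassium glutamate, 0.002% Brij-35, 2% DMSO, 25 °C. Started with 300 μM farnesylphosphoryl-β-D-ribofuranose, 0.01 mg/mL HRP and 50 μM Amplex Red.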

[7] = Intrinsic clearance in human liver microsomes at 1 uM up to 30 mins by LC-MS/MS analysis; format: ADME; settings: read-out: CLH
Adenosine receptor A1 = target: T1, Adenosine receptor A1 (Homo sapiens, UniProt P30542); assay: Inhibition of adenosine A1 receptor (unknown origin)
T1 sequence (P30542 whole entry): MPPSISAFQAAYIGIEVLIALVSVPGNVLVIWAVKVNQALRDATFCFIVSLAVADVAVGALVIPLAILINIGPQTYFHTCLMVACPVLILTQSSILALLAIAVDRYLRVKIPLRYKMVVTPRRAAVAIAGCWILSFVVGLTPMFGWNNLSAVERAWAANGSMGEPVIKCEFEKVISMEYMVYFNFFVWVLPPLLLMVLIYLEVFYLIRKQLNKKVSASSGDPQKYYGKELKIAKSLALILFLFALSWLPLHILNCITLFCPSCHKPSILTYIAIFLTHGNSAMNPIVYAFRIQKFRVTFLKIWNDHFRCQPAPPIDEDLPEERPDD
Method in brief: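 Secondary pharmacology panel of binding, enzyme and functional assays covering 24 molecular targets. Activity recorded as a defined Ki/IC50/EC50.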

[8] = Intrinsic clearance in rat cryopreserved hepatocytes assessed per 10^6 cells at 1 uM up to 120 mins by LC-MS/MS analysis; format: ADME, cell-based, Hepatocyte; settings: read-out: CLH
Cytochrome P450 1A2 = target: T2, Cytochrome P450 1A2 (Homo sapiens, UniProt P05177); assay: Inhibition of CYP1A2 (unknown origin); format: ADME; method in brief: as §1
T2 sequence (P05177 whole entry): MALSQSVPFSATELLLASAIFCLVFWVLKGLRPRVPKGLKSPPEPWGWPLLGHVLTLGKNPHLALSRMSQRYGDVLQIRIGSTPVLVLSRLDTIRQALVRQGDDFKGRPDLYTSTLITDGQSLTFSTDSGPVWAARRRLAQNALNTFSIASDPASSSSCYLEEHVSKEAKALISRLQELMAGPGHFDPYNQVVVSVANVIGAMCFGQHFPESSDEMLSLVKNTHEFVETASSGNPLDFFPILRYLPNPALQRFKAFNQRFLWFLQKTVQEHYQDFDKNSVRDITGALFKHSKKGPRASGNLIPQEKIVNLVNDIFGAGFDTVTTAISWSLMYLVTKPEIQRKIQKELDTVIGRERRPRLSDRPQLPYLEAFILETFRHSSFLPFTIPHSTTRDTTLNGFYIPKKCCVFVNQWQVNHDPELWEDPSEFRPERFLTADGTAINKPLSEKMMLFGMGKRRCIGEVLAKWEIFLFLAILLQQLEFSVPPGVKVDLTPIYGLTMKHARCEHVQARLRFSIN

[9] = Solubility of the compound in 0.1 M phosphate buffer at pH 7.4 after 24 hrs by UV and MS analysis; format: physicochemical
[10] = Cytotoxicity against human A549 cells after 72 hrs by resazurin based fluorescence assay; format: cell-based; settings: read-out: MIC
Method in brief: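 Cytotoxicity read as MMIC, the MIC on the A549 cell line.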

Cytochrome P450 2C19 = Cytochrome P450 2C19 (Homo sapiens, UniProt P33261); assay: Inhibition of CYP2C19 (unknown origin); format: ADME; method in brief: as §1
[11] = target: Voltage-gated inwardly rectifying potassium channel KCNH2 (Homo sapiens, UniProt Q12809); assay: Inhibition of human ERG by medium-throughput electrophysiology
[12] = Fraction unbound in human plasma at 20 uM after 18 hrs by equilibrium dialysis method; format: ADME, cell-free
[13] = Permeability of the compound from apical to basolateral side in human Caco2 cells; format: ADME, cell-based; settings: Caco-2, read-out: permeability
[14] = Permeability of the compound from basolateral to apical side in human Caco2 cells; format: ADME, cell-based; settings: Caco-2, read-out: permeability
[15] = Octanol-water partition coefficient, log D of the compound by shake-flask method; format: physicochemical
Cytochrome P450 3A4 = Cytochrome P450 3A4 (Homo sapiens, UniProt P08684); assay: Inhibition of CYP3A4 (unknown origin); format: ADME; method in brief: as §1
Pseudomonas aeruginosa [16] = assay: Antimicrobial activity against Pseudomonas aeruginosa ARC546 at 100 uM; format: functional, organism-based
Method in brief: (§2)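 Nonmycobacterial panel of Candida albicans, Gram-negative and Gram-positive pathogens.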

Haemophilus influenzae [17] = assay: Antimicrobial activity against Haemophilus influenzae ARC158 at 100 uM; format: functional, organism-based; method in brief: as §2
[18] = system: Mycobacterium tuberculosis; assay: Antimycobacterial activity against Mycobacterium tuberculosis H37Rv under hypoxic condition after 6 days by resazurin assay; format: functional
Escherichia coli [19] = assay: Antimicrobial activity against Escherichia coli ARC524 at 100 uM; format: functional, organism-based; method in brief: as §2
Staphylococcus aureus = assay: Antimicrobial activity against Staphylococcus aureus ARC517 at 100 uM; format: functional, organism-based; method in brief: as §2
Klebsiella pneumoniae = assay: Antimicrobial activity against Klebsiella pneumoniae ARC1865 at 100 uM; format: functional, organism-based; method in brief: as §2
[20] = system: Mycolicibacterium smegmatis; assay: Antimicrobial activity against Mycobacterium smegmatis mc2155 at 100 uM; format: functional, organism-based; settings: str. MC2 155
Escherichia coli [21] = assay: Antimicrobial activity against Escherichia coli ARC523 at 100 uM; format: functional, organism-based; method in brief: as §2
Streptococcus pneumoniae = assay: Antimicrobial activity against Streptococcus pneumoniae ARC548 at 100 uM; format: functional, organism-based; method in brief: as §2
[22] = system: Mycolicibacterium smegmatis; assay: Antimicrobial activity against Mycobacterium smegmatis ATCC 607 at 100 uM; format: functional, organism-based
Candida albicans = assay: Antimicrobial activity against Candida albicans ARC527 at 100 uM; format: functional, organism-based; method in brief: as §2
Pseudomonas aeruginosa [23] = assay: Antimicrobial activity against Pseudomonas aeruginosa ARC545 at 100 uM; format: functional, organism-based; method in brief: as §2
Haemophilus influenzae [24] = assay: Antimicrobial activity against Haemophilus influenzae ARC446 at 100 uM; format: functional, organism-based; method in brief: as §2

Cytochrome P450 2C9, sequence (P11712 whole entry): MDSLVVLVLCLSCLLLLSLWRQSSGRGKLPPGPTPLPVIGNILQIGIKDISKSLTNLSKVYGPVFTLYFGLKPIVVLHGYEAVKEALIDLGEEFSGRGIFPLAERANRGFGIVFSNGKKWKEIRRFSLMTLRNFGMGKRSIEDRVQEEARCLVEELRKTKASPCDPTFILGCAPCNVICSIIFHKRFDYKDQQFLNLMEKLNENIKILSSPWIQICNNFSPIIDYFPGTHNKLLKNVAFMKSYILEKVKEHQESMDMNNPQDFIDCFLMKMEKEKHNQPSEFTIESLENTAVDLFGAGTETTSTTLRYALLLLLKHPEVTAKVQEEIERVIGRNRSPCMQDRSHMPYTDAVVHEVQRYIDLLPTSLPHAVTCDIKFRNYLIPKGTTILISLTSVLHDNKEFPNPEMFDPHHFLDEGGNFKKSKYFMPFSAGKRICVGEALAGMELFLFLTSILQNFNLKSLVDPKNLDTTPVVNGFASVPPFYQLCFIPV
Cytochrome P450 3A4, sequence (P08684 whole entry): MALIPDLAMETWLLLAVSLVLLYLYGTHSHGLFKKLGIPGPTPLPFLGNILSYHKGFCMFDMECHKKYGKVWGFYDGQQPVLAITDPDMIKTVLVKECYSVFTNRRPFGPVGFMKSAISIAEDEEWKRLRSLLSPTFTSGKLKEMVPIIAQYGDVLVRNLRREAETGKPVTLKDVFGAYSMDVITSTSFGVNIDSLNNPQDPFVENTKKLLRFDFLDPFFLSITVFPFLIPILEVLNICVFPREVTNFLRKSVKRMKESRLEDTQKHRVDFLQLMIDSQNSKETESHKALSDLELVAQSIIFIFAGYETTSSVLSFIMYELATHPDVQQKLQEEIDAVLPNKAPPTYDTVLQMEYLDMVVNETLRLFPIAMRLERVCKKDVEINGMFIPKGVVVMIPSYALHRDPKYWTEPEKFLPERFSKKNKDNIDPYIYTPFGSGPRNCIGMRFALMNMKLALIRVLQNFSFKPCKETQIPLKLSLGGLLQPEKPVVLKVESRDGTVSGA
Voltage-gated inwardly rectifying potassium channel KCNH2, sequence (Q12809 whole entry): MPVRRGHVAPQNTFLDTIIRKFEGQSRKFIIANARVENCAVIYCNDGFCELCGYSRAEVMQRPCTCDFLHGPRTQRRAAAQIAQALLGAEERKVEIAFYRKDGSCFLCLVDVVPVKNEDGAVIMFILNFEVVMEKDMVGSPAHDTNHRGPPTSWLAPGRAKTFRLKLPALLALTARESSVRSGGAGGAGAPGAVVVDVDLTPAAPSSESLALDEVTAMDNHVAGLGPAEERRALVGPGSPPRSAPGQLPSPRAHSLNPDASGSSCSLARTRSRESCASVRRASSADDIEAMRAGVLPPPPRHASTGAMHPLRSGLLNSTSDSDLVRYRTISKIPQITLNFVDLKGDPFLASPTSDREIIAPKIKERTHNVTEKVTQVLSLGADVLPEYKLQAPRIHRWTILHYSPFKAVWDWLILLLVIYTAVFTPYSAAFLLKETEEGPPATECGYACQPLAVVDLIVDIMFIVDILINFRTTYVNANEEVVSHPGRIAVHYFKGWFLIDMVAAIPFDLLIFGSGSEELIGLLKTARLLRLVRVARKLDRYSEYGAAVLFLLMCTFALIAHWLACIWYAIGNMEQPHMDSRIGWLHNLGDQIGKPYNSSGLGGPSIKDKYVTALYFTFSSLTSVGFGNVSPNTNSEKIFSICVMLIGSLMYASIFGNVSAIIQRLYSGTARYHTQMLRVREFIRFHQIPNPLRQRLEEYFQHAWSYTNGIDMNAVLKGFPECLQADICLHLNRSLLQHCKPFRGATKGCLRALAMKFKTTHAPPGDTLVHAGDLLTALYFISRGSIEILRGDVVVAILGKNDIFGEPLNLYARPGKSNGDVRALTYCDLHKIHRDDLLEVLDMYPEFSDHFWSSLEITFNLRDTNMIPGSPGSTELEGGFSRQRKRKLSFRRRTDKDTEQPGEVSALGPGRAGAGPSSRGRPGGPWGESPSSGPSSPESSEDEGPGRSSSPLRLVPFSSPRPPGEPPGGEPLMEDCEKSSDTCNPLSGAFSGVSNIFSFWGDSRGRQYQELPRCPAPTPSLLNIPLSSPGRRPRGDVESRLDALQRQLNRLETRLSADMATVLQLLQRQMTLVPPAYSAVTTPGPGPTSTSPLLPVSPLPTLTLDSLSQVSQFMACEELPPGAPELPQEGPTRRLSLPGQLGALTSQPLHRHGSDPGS
Cytochrome P450 2D6, sequence (P10635 whole entry, canonical isoform): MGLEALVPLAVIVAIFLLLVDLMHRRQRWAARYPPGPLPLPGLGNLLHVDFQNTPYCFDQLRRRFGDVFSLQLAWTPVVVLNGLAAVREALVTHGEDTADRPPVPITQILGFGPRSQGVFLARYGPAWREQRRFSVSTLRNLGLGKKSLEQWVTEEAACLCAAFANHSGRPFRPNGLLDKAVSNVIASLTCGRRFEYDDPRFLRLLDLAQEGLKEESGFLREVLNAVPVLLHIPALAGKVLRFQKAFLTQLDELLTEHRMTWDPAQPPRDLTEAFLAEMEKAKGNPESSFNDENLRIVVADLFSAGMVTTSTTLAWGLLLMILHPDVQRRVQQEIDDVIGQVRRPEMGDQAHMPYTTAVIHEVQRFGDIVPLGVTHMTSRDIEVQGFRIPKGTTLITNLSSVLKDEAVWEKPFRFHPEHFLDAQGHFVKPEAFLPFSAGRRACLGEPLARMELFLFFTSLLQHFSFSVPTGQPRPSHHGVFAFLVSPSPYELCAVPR
Cytochrome P450 2C19, sequence (P33261 whole entry): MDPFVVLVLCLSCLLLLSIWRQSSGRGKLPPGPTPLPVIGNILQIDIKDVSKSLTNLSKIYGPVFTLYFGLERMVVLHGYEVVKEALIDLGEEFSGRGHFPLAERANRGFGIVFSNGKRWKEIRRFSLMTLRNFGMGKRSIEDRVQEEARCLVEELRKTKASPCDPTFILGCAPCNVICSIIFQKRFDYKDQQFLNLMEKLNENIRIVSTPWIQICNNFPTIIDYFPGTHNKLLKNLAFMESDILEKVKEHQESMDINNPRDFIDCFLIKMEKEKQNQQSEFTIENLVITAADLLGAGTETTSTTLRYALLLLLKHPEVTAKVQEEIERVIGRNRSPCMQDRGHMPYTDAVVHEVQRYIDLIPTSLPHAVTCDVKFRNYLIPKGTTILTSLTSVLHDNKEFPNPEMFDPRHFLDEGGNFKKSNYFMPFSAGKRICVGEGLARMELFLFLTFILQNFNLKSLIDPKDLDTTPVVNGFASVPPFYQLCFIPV

CO[C@H]1/C=C/O[C@@]2(C)Oc3c(C)c(O)c4c(O)c(c(/C=N/N5CCN(C)CC5)c(O)c4c3C2=O)NC(=O)/C(C)=C\C=C\[C@H](C)[C@H](O)[C@@H](C)[C@@H](O)[C@@H](C)[C@H](OC(C)=O)[C@@H]1C [RIFAMPIN]
MIC [1]: 0.03 µM (≈ 0.0247 µg/mL)
MIC [2]: 0.004 µM (≈ 0.00329 µg/mL)
MIC [3]: 0.01 µM (≈ 0.00823 µg/mL)
MIC [4]: 0.01 µM (≈ 0.00823 µg/mL)
MIC [5]: 0.01 µM (≈ 0.00823 µg/mL)

C[C@H]1COC2(CCN(c3nc(=O)c4cc(C(F)(F)F)cc([N+](=O)[O-])c4s3)CC2)O1 [BTZ-043]
MIC [1]: 0.012 µM (≈ 0.00518 µg/mL)
MIC [2]: 0.003 µM (≈ 0.00129 µg/mL)
MIC [3]: 0.003 µM (≈ 0.00129 µg/mL)
MIC [4]: 12.5 µM (≈ 5.39 µg/mL)
MIC [5]: 0.003 µM (≈ 0.00129 µg/mL)

Cn1ncc(C(=O)N2[C@@H]3CC[C@H]2C[C@@H](Nc2n[nH]c4ccc(F)cc24)C3)c1Cl
INH (Cytochrome P450 2D6): > 30 µM
INH (Cytochrome P450 2C9): > 30 µM
IC50 [6]: 0.12 µM
microsomal CLint at 1 µM [7]: 4 µL/min/mg
IC50 (Adenosine receptor A1): 8 µM
hepatocyte CLint at 1 µM [8]: 9 µL/min/1e6 cells
INH (Cytochrome P450 1A2): > 30 µM
solubility at 24 h [9]: > 1000 µM
MCC at 72 h [10]: > 50 µM
INH (Cytochrome P450 2C19): > 30 µM
IC50 [11]: > 33 µM
MIC [3]: 6.25 µM (≈ 2.52 µg/mL)
fraction unbound at 18 h, 20 µM [12]: 0.08
Papp A→B [13]: 20 ×10⁻⁶ cm/s
Papp B→A [14]: 31 ×10⁻⁶ cm/s
logD [15]: 1.9
INH (Cytochrome P450 3A4): > 30 µM

COc1nc2ccc(Br)cc2cc1[C@@H](c1ccccc1)[C@@](O)(CCN(C)C)c1cccc2ccccc12 [BEDAQUILINE]
MIC [1]: 0.8 µM (≈ 0.444 µg/mL)
MIC [2]: 0.8 µM (≈ 0.444 µg/mL)
MIC [3]: 0.78 µM (≈ 0.433 µg/mL)
MIC [4]: 1.6 µM (≈ 0.889 µg/mL)
MIC [5]: 1.6 µM (≈ 0.889 µg/mL)

Cn1ncc(C(=O)N2CCC(Nc3cc(=O)[nH]c4c(F)c(F)ccc34)CC2)c1Cl
Activity (Pseudomonas aeruginosa [16]): inactive
Activity (Haemophilus influenzae [17]): inactive
IC50 [6]: 0.009 µM
Activity [18]: inactive
Activity (Escherichia coli [19]): inactive
Activity (Staphylococcus aureus): inactive
Activity (Klebsiella pneumoniae): inactive
Activity [20]: inactive
Activity (Escherichia coli [21]): inactive
MIC [3]: 1.6 µM (≈ 0.675 µg/mL)
Activity (Streptococcus pneumoniae): inactive
Activity [22]: inactive
Activity (Candida albicans): inactive
Activity (Pseudomonas aeruginosa [23]): inactive
Activity (Haemophilus influenzae [24]): inactive

Cn1ncc(C(=O)N2CCC(Oc3cc(=O)[nH]c4ccccc34)CC2)c1Cl
Activity (Pseudomonas aeruginosa [16]): inactive
Activity (Haemophilus influenzae [17]): inactive
IC50 [6]: 8 µM
Activity [18]: inactive
Activity (Escherichia coli [19]): inactive
Activity (Staphylococcus aureus): inactive
Activity (Klebsiella pneumoniae): inactive
Activity [20]: inactive
Activity (Escherichia coli [21]): inactive
MIC [3]: 50 µM (≈ 19.3 µg/mL)
Activity (Streptococcus pneumoniae): inactive
Activity [22]: inactive
Activity (Candida albicans): inactive
Activity (Pseudomonas aeruginosa [23]): inactive
Activity (Haemophilus influenzae [24]): inactive
